Assay outcomes as filed in PubChem.
RGS4 inh: RGS4 inhibitors, primary screen, cell-based, HEK293 M3R inducible RGS4, calcium flux | B-score at 10 µM | Regulator of G-protein signaling 4 (Homo sapiens), P49798 | 0.45% of 310,000 active | Fluo-4 calcium flux; active compounds read high; triggered by carbachol at its EC20;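 active = B-score, a plate-corrected calcium signal, over three deviations above library mean, with baseline fluorescence within five deviations of library mean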;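 also: RGS4 expression induced by doxycycline in cells with stable M3 receptor; B-score is computed from the integrated fluorescence ratio over baseline after carbachol; higher B-score means a larger calcium signal and so more RGS4 inhibition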
Target sequence (P49798 whole entry, looked up): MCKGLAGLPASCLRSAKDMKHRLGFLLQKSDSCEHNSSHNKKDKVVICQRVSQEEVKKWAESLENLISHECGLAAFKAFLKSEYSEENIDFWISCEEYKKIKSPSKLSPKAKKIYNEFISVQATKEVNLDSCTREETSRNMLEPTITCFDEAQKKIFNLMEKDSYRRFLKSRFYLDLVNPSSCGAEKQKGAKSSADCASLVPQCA
MrgX1 ag: agonists of human MrgX1 receptor, primary screen, HEK293 cells, Fluo-4 calcium flux; Fluo-4 calcium fluorescence, agonist mode; active compounds read high; 0.44% of 310,000 active; B-score at 10 µM; AID 588627, 2011; Mas-related G-protein coupled receptor member X1 (Homo sapiens), Q96LB2;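 active = calcium response B-score plate-corrected fluorescence ratio at least 3 library SD, with starting fluorescence B-score inside 5 SD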
Target sequence (Q96LB2 whole entry, looked up): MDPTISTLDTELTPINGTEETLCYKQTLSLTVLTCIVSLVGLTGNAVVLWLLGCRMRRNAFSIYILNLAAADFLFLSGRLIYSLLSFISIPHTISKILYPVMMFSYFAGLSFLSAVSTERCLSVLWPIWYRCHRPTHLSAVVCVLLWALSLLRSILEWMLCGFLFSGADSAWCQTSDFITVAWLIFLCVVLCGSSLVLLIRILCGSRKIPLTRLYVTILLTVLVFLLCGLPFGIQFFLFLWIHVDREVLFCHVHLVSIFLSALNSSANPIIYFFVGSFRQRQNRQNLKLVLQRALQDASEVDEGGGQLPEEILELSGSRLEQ
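Material – MrgX1-expressing HEK293 cells · Input – 15,000 cells seeded per well · Dosing – compound as first of three additions · Times – overnight seeding, then 1 h dark dye loading · Measured by – kinetic Fluo-4 NW fluorescence of intracellular calcium · Read-out – B-scored fluorescence response ratio · Benchmarks – positive and negative control wells on each plate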
RGS4 act: RGS4 potentiators or activators, primary screen, cell-based, HEK293 M3R inducible RGS4, calcium flux; carbachol calcium flux Fluo4; active compounds read low; B-score at 10 µM; 0.92% of 310,000 active; AID 463111, 2010;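 active = B-score of the integrated calcium signal more than 4 SD below the library mean, with starting fluorescence not abnormally high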;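 also: negative B-score means reduced calcium response which marks RGS4 activation or potentiation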
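Material: M3R-expressing HEK293 line, RGS4 induced by doxycycline | Schedule: Overnight RGS4 induction, 30 min dye load 37 °C, 20 min compound RT | Measured by: Fluo4 fluorescence kinetic imaging of calcium | Read-out: Integrated calcium ratio converted to B score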
MrgX1 PAM: positive allosteric modulators of MrgX1, primary screen, HEK293 cells, Fluo-4 calcium flux. B-score at 10 µM. AID 588675, 2011. Mas-related G-protein coupled receptor member X1 (Homo sapiens), Q96LB2. FDSS; active compounds read high. 0.63% of 310,000 active;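 active = plate-corrected calcium response at least 3 library SD above typical, normal starting fluorescence, not activating the receptor alone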;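 also: compound read alongside a low EC10 to EC30 dose of BAM8-22 agonist; peak minus trough fluorescence over baseline measured at the second addition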
MrgX1 antag: antagonists of human MrgX1 receptor, primary screen, HEK293 cells, Fluo-4 calcium flux; BAM8-22 antagonism; active compounds read low; B-score at 10 µM; 1.3% of 310,000 active; AID 588676, 2011;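 active = calcium-response B-score plate-corrected more than 3 library SD below zero, starting fluorescence within 5 deviations, no agonist response on first addition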;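 also: peak minus trough fluorescence over baseline after final BAM8-22 challenge near maximal dose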
RGS4 block valid: enhanced carbachol calcium response, M3R/RGS4 cells, RGS4 inhibitor project, cell-based, validation screen, HEK293 M3R/RGS4, calcium flux. carbachol calcium Fluo-4 fluorescence; carbachol added at its EC20; 0 = buffer wells, 100 = carbachol control. 65% of 1,700 active. shares compounds with RGS4 inh. calcium response, % at 10 µM. AID 492999, 2010;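 active = duplicate-averaged calcium response above the buffer-only control mean plus 5 SD of those controls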;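 also: integrated fluorescence ratio F max minus min over baseline F0; higher response in RGS4-induced cells means RGS4 inhibition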
RGS4 uninduced: carbachol calcium response in non-induced M3R cells, confirmation, counter-screen for RGS4 inhibitor project, cell-based, HEK293 M3R; shares compounds with RGS4 inh; carbachol calcium Fluo-4; submaximal (EC20) carbachol stimulus; buffer wells 0%, carbachol control wells 100%; activity (percent), % at 10 µM; 20% of 1,900 active; call rule not given here;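 also: RGS4 induction absent so cells express M3R without RGS4; higher means more calcium signal and flags a non-specific hit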
M3R basal Ca ctr: second counter-screen for RGS4 inhibitors: non-induced cells without carbachol. shares compounds with RGS4 inh. HEK293 M3R/RGS4 non-induced, Fluo-4 calcium, no carbachol; normalised: buffer wells 0%, carbachol wells 100%. calcium response (agonist-mode artifact), % at 10 µM. 22% of 1,900 active. AID 493001;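 active = duplicate-averaged calcium rise in uninduced cells above buffer wells' mean plus 5 SD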
* = called active by the depositor; i = inactive; . = no result shown. Shown are actives, neighbours in structure and some others; about 3.5% of the full set was active somewhere.

SMILES | RGS4 inh | MrgX1 ag | RGS4 act | MrgX1 PAM | MrgX1 antag | RGS4 block valid | RGS4 uninduced | M3R basal Ca ctr
Cc1c(Br)c([N+](=O)[O-])nn1C(C)C(=O)NCc1cccs1 (configuration not stated) | i | i | i | i | i | . | . | .
CCn1c(SCC(N)=O)nc2sc3c(c2c1=O)CCN(C)C3 | i | i | i | i | i | . | . | .
Cc1cccc(N2C(=O)c3ccc(C(=O)Nc4ccccn4)cc3C2=O)c1 | i | i | i | i | i | . | . | .
CN(Cc1cccc(Cl)c1Cl)C(=O)c1cccc(S(=O)(=O)N2CCN(Cc3ccccc3)CC2)c1 | i | i | i | i | i | . | . | .
O=C1NN(c2cccc(Br)c2)C(=O)/C1=C\c1ccccc1 | 18.3* | i | i | i | i | 16.5%* | 32.0%* | 14.0%*
COc1ccc(S(=O)(=O)N2CCCOC2CNC(=O)C(=O)NC2CCCC2)cc1 (configuration not stated) | i | i | i | i | i | i | i | i
CCN1CCN(C(=O)/C(C#N)=C/c2ccc(OC(F)F)cc2)CC1 | i | i | i | i | i | . | . | .
Cc1noc(NS(=O)(=O)c2ccc(N/C=C\C(=O)c3ccccc3)cc2)c1C | i | i | i | i | i | . | i | i
CCCn1c(C(C)Nc2nc(-c3cccc(Br)c3)cs2)nc2ccccc21 (configuration not stated) | i | i | i | i | i | . | i | i
COc1ccc(Nc2cnn(-c3nc4ccccc4s3)c(=O)c2Cl)cc1 | 4.7* | i | i | i | i | 11.0%* | i | i
O=C1c2cccc3c([N+](=O)[O-])ccc(c23)C(=O)N1c1ccc(Cl)cn1 | i | i | i | i | i | . | . | .
COc1cccc(N/C=C/C(=O)c2ccc(OC)c(OC)c2)c1 | i | i | i | i | i | . | . | .
CCCCNC(=S)N(CCO)Cc1cc2cc3c(cc2[nH]c1=O)OCCO3 | i | i | i | i | i | i | i | i
Cc1cc2cc(C(c3nnnn3Cc3ccco3)N3CCc4ccccc43)c(=O)[nH]c2cc1C (configuration not stated) | 5.29* | i | i | i | i | 13.0%* | i | i
CC(=O)NC(CC(=O)N(C)Cc1cccc(Cl)c1Cl)c1ccccc1 (configuration not stated) | i | i | i | i | i | . | . | .
CCCCC(Sc1nc(N)c(NC(=O)c2ccco2)c(=O)[nH]1)C(=O)O (configuration not stated) | i | i | i | i | i | . | . | .
CCCS(=O)(=O)N1CCCC(C(=O)N2CCCCC2)C1 (configuration not stated) | i | i | i | i | i | . | . | .
COC(=O)CN1C(=O)CC(C)(C)Sc2ccccc21 | i | i | i | i | i | . | . | .
O=C(O)CCC(=O)Nc1sc2c(c1C(=O)Nc1ccccc1)CCCCC2 | 5.46* | i | i | i | i | 7.0%* | 63.5%* | i
O=C(COC(=O)c1cccnc1Cl)NCCC1=CCCCC1 | i | i | i | i | i | . | . | .
CCCn1c(O)c(N=NC(=O)CNC(=O)c2ccncc2)c2ccccc21 | i | i | i | i | i | . | . | .
CCCC(C(=O)Nc1nccs1)c1ccccc1 (configuration not stated) | i | i | i | i | i | . | . | .
O=C1C=C(c2ccccc2)CC(c2ccc(F)cc2)C1 (configuration not stated) | i | i | i | i | i | . | . | .
COc1ccc2c(c1OC)C(=O)OC2Nc1nc(-c2cc3cc(Br)ccc3oc2=O)cs1 (configuration not stated) | i | i | i | i | i | . | . | .
Cn1c(SCC(=O)Nc2ccc3c(c2)oc2ccccc23)nnc1-c1ccccc1 | 5.13* | i | i | i | i | 7.5%* | i | i
SMILES | RGS4 inh | MrgX1 ag | RGS4 act | MrgX1 PAM | MrgX1 antag | RGS4 block valid | RGS4 uninduced | M3R basal Ca ctr
Cc1nc2ccccn2c1C(=O)N/N=C/c1ccccc1 | i | i | i | i | i | . | . | .
Cc1c(C#N)c(O)n(CCO)c(=O)c1N=Nc1ccc2c(c1)COC2=O | 5.24* | i | i | i | i | i | i | 18.0%*
COc1cccc(/C=C/C(=O)c2ccc(C)c([N+](=O)[O-])c2)c1 | 8.87* | 32.1* | i | i | i | i | 39.5%* | i
CCN(CC)CCCNC(=S)N(CCO)Cc1cc2cc3c(cc2[nH]c1=O)OCCO3 | i | i | i | i | i | i | i | i
O=C(O)c1ccc(Cn2cc(/C=C\[N+](=O)[O-])c3ccccc32)o1 | i | i | i | i | i | i | i | i
COc1ccc(C(=O)C2C(c3ccc(-c4ccccc4[N+](=O)[O-])o3)NC(=O)NC2(O)C(F)(F)F)cc1 (configuration not stated) | i | i | i | i | i | i | i | i
Cc1ccc2c(c1)c1c(n2C)-c2[nH]ncc2CC1 | 5.5* | i | i | i | i | 17.5%* | i | i
Cc1cc(NC(=O)CCC(=O)N(c2ccccc2)C(C)C(=O)NC2CCCC2)no1 (configuration not stated) | i | i | i | i | i | . | . | .
CC(=O)c1ccc(S(=O)(=O)Nc2cccc(-c3ccc(N4CCOCC4)nn3)c2)cc1 | i | i | i | i | i | . | . | .
O=C(N/N=C\c1cc(Br)c(Br)o1)c1cncc(Br)c1 | i | i | i | i | i | . | . | .
COc1ccc2oc3ccccc3c(=O)c2c1 | i | i | i | i | i | . | . | .
COc1cc(C2C(C#N)=C(N)Oc3c2c(-c2ccccc2)nn3-c2ccccc2)cc(OC)c1OC (configuration not stated) | i | i | i | i | i | . | i | i
O=C1CC(c2ccc(O)c(O)c2)Oc2c1ccc(O)c2O (configuration not stated) | . | i | . | i | i | . | . | .
